Values joined by “and” are separate entries in the source; they are usually repeats but may differ in a detail not shown here. Equal entries are not always repeated.
System: U2OS
Assay: Multiplex assay against U2OS
Type: toxicity, cell-based
Conditions: human, number of replicates 2
Method in brief: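 Per cents of healthy-nucleus cells form the tubulin, mitochondrial-mass and membrane-permeability phenotype values. Live cells were stained at seeding with Hoechst33342, BioTracker Green Microtubule Cytoskeleton Dye, MitoTracker Red and Annexin V Alexa Fluor 680. After compound addition they were imaged on a CQ1 microscope at 37°C and 5% CO2, and CellPathfinder machine-learning gating split them into Hoechst high-intensity objects or normal cells, normal cells into healthy, pyknosed or fragmented nuclei, and pyknosed cells into mitotic or apoptotic.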

[1] = 12 h, 1 µM, compound concentration 1 uM
[2] = 12 h, 10 µM, compound concentration 10 uM
[3] = 24 h, 1 µM, compound concentration 1 uM
[4] = 24 h, 10 µM, compound concentration 10 uM
[5] = 48 h, 1 µM, compound concentration 1 uM
[6] = 48 h, 10 µM, compound concentration 10 uM

Question: Which “Population Apoptotic (%)” value [1] does the source give for `COc1ccncc1C(=O)NC(=O)Nc1ccc(-c2ccccc2)c(C(F)(F)F)c1` here?
Answer: 33% and 36%

Question: And the “Population Healthy Nuclei (%)” value [1]?
Answer: 65% and 86%

Question: What about the “Population Hoechst High Intensity Objects (%)” value [1] of the same compound?
Answer: 0%

Question: And the “Population Membrane Permeable-Phenotype (%)” value [1]?
Answer: 0% and 1%

Question: What about the “Population Mitochondria Different-Phenotype (%)” value [1] of the same compound?
Answer: 0% and 1%

Question: And the “Population Mitotic Cells (%)” value [1]?
Answer: 66% and 63%

Question: What about the “Population Normal (%)” value [1] of the same compound?
Answer: 100%

Question: And the “Population Pyknosed Nuclei (%)” value [1]?
Answer: 11% and 9%

Question: What about the “Population Tubulin-Different-Phenotype (%)” value [1] of the same compound?
Answer: 58% and 88%

Question: And the “Population Apoptotic (%)” value [2]?
Answer: 25% and 33%

Question: What about the “Population Fragmented Nuclei (%)” value [2] of the same compound?
Answer: 8% and 2%

Question: And the “Population Healthy Nuclei (%)” value [2]?
Answer: 75% and 88%

Question: And the “Population Hoechst High Intensity Objects (%)” value [2]?
Answer: 0%

Question: What about the “Population Membrane Permeable-Phenotype (%)” value [2] of the same compound?
Answer: 2% and 1%

Question: And the “Population Mitochondria Different-Phenotype (%)” value [2]?
Answer: 2% and 1%

Question: What about the “Population Mitotic Cells (%)” value [2] of the same compound?
Answer: 75% and 66%

Question: And the “Population Normal (%)” value [2]?
Answer: 100%

Question: What about the “Population Pyknosed Nuclei (%)” value [2] of the same compound?
Answer: 16% and 9%

Question: What about the “Population Tubulin-Different-Phenotype (%)” value [2] of the same compound?
Answer: 67% and 78%

Question: And the “Population Apoptotic (%)” value [3]?
Answer: 66% and 57%

Question: And the “Population Healthy Nuclei (%)” value [3]?
Answer: 63% and 90%

Question: And the “Population Hoechst High Intensity Objects (%)” value [3]?
Answer: 0%

Question: And the “Population Membrane Permeable-Phenotype (%)” value [3]?
Answer: 4% and 2%

Question: What about the “Population Mitochondria Different-Phenotype (%)” value [3] of the same compound?
Answer: 0% and 1%

Question: And the “Population Mitotic Cells (%)” value [3]?
Answer: 33% and 42%

Question: And the “Population Normal (%)” value [3]?
Answer: 100%

Question: What about the “Population Pyknosed Nuclei (%)” value [3] of the same compound?
Answer: 15% and 6%

Question: What about the “Population Tubulin-Different-Phenotype (%)” value [3] of the same compound?
Answer: 62% and 89%

Question: And the “Population Apoptotic (%)” value [4]?
Answer: 66% and 31%

Question: And the “Population Fragmented Nuclei (%)” value [4]?
Answer: 1% and 3%

Question: And the “Population Healthy Nuclei (%)” value [4]?
Answer: 93% and 90%

Question: What about the “Population Hoechst High Intensity Objects (%)” value [4] of the same compound?
Answer: 0%

Question: What about the “Population Membrane Permeable-Phenotype (%)” value [4] of the same compound?
Answer: 5% and 0%

Question: And the “Population Mitochondria Different-Phenotype (%)” value [4]?
Answer: 0%

Question: And the “Population Mitotic Cells (%)” value [4]?
Answer: 33% and 68%

Question: What about the “Population Normal (%)” value [4] of the same compound?
Answer: 100%

Question: What about the “Population Pyknosed Nuclei (%)” value [4] of the same compound?
Answer: 5% and 6%

Question: And the “Population Tubulin-Different-Phenotype (%)” value [4]?
Answer: 72% and 79%

Question: And the “Population Apoptotic (%)” value [5]?
Answer: 60% and 43%

Question: What about the “Population Healthy Nuclei (%)” value [5] of the same compound?
Answer: 70% and 90%

Question: And the “Population Hoechst High Intensity Objects (%)” value [5]?
Answer: 0%

Question: And the “Population Membrane Permeable-Phenotype (%)” value [5]?
Answer: 2% and 1%

Question: What about the “Population Mitochondria Different-Phenotype (%)” value [5] of the same compound?
Answer: 2% and 0%

Question: What about the “Population Mitotic Cells (%)” value [5] of the same compound?
Answer: 40% and 56%

Question: And the “Population Normal (%)” value [5]?
Answer: 100%

Question: And the “Population Pyknosed Nuclei (%)” value [5]?
Answer: 10% and 7%

Question: And the “Population Tubulin-Different-Phenotype (%)” value [5]?
Answer: 65% and 90%

Question: What about the “Population Apoptotic (%)” value [6] of the same compound?
Answer: 23% and 69%

Question: What about the “Population Fragmented Nuclei (%)” value [6] of the same compound?
Answer: 7% and 2%

Question: And the “Population Healthy Nuclei (%)” value [6]?
Answer: 81% and 93%

Question: What about the “Population Hoechst High Intensity Objects (%)” value [6] of the same compound?
Answer: 0%

Question: And the “Population Membrane Permeable-Phenotype (%)” value [6]?
Answer: 0%

Question: What about the “Population Mitochondria Different-Phenotype (%)” value [6] of the same compound?
Answer: 0%

Question: And the “Population Mitotic Cells (%)” value [6]?
Answer: 76% and 30%

Question: And the “Population Normal (%)” value [6]?
Answer: 100% and 99%

Question: And the “Population Pyknosed Nuclei (%)” value [6]?
Answer: 10% and 4%

Question: What about the “Population Tubulin-Different-Phenotype (%)” value [6] of the same compound?
Answer: 83%

Question: What does the source list for `CC(C)c1c(NC(=O)Nc2ccc(Cl)cc2)c(=O)n(-c2ccccc2)n1C`?
Answer: Population Apoptotic (%) [1]: 33% and 32%; Population Healthy Nuclei (%) [1]: 66% and 85%; Population Hoechst High Intensity Objects (%) [1]: 0%; Population Membrane Permeable-Phenotype (%) [1]: 0%; Population Mitochondria Different-Phenotype (%) [1]: 0%; Population Mitotic Cells (%) [1]: 66% and 68%; Population Normal (%) [1]: 100%; Population Pyknosed Nuclei (%) [1]: 10% and 9%; Population Tubulin-Different-Phenotype (%) [1]: 65% and 81%; Population Apoptotic (%) [2]: 100% and 43%; Population Hoechst High Intensity Objects (%) [2]: 0%; Population Membrane Permeable-Phenotype (%) [2]: 0% and 2%; Population Mitochondria Different-Phenotype (%) [2]: 0%; Population Normal (%) [2]: 100% and 99%; Population Pyknosed Nuclei (%) [2]: 6%; Population Tubulin-Different-Phenotype (%) [2]: 85% and 66%; Population Apoptotic (%) [3]: 50% and 26%; Population Healthy Nuclei (%) [3]: 68% and 89%; Population Hoechst High Intensity Objects (%) [3]: 0%; Population Membrane Permeable-Phenotype (%) [3]: 0% and 1%; Population Mitochondria Different-Phenotype (%) [3]: 0%; Population Mitotic Cells (%) [3]: 50% and 73%; Population Normal (%) [3]: 100% and 99%; Population Pyknosed Nuclei (%) [3]: 15% and 7%; Population Tubulin-Different-Phenotype (%) [3]: 61% and 84%; Population Apoptotic (%) [4]: 100% and 36%; Population Healthy Nuclei (%) [4]: 32% and 87%; Population Hoechst High Intensity Objects (%) [4]: 0%; Population Membrane Permeable-Phenotype (%) [4]: 0% and 2%; Population Mitochondria Different-Phenotype (%) [4]: 0%; Population Normal (%) [4]: 100%; Population Pyknosed Nuclei (%) [4]: 2% and 8%; Population Tubulin-Different-Phenotype (%) [4]: 64% and 78%; Population Apoptotic (%) [5]: 50% and 49%; Population Fragmented Nuclei (%) [5]: 12% and 3%; Population Healthy Nuclei (%) [5]: 72% and 88%; Population Hoechst High Intensity Objects (%) [5]: 0%; Population Membrane Permeable-Phenotype (%) [5]: 0% and 1%; Population Mitochondria Different-Phenotype (%) [5]: 0%; Population Mitotic Cells (%) [5]: 50%; Population Normal (%) [5]: 100% and 99%; Population Pyknosed Nuclei (%) [5]: 15% and 7%; Population Tubulin-Different-Phenotype (%) [5]: 62% and 85%; Population Apoptotic (%) [6]: 100% and 55%; Population Healthy Nuclei (%) [6]: 31% and 91%; Population Hoechst High Intensity Objects (%) [6]: 0%; Population Membrane Permeable-Phenotype (%) [6]: 0% and 1%; Population Mitochondria Different-Phenotype (%) [6]: 0%; Population Normal (%) [6]: 100%; Population Pyknosed Nuclei (%) [6]: 1% and 5%; Population Tubulin-Different-Phenotype (%) [6]: 77% and 80%

Question: Which results are given for `COc1cc(N(C)c2ccnc3ccc(C(F)(F)F)cc23)cc(OC)c1OC`?
Answer: Population Apoptotic (%) [1]: 75% and 100%; Population Healthy Nuclei (%) [1]: 84% and 54%; Population Hoechst High Intensity Objects (%) [1]: 0%; Population Membrane Permeable-Phenotype (%) [1]: 2% and 8%; Population Mitochondria Different-Phenotype (%) [1]: 3% and 0%; Population Mitotic Cells (%) [1]: 25% and 0%; Population Normal (%) [1]: 100%; Population Pyknosed Nuclei (%) [1]: 10% and 22%; Population Tubulin-Different-Phenotype (%) [1]: 76% and 50%; Population Apoptotic (%) [2]: 50% and 51%; Population Healthy Nuclei (%) [2]: 65% and 78%; Population Hoechst High Intensity Objects (%) [2]: 0%; Population Membrane Permeable-Phenotype (%) [2]: 10% and 4%; Population Mitochondria Different-Phenotype (%) [2]: 10% and 5%; Population Mitotic Cells (%) [2]: 50% and 48%; Population Normal (%) [2]: 100%; Population Pyknosed Nuclei (%) [2]: 6% and 16%; Population Tubulin-Different-Phenotype (%) [2]: 26% and 34%; Population Apoptotic (%) [3]: 100% and 86%; Population Fragmented Nuclei (%) [3]: 10% and 3%; Population Healthy Nuclei (%) [3]: 75% and 92%; Population Hoechst High Intensity Objects (%) [3]: 0%; Population Membrane Permeable-Phenotype (%) [3]: 0%; Population Mitochondria Different-Phenotype (%) [3]: 4% and 0%; Population Mitotic Cells (%) [3]: 0% and 13%; Population Normal (%) [3]: 100%; Population Pyknosed Nuclei (%) [3]: 14% and 4%; Population Tubulin-Different-Phenotype (%) [3]: 57% and 76%; Population Apoptotic (%) [4]: 66% and 75%; Population Healthy Nuclei (%) [4]: 65% and 79%; Population Hoechst High Intensity Objects (%) [4]: 0%; Population Membrane Permeable-Phenotype (%) [4]: 0% and 5%; Population Mitochondria Different-Phenotype (%) [4]: 14% and 9%; Population Mitotic Cells (%) [4]: 33% and 24%; Population Normal (%) [4]: 100%; Population Pyknosed Nuclei (%) [4]: 9% and 15%; Population Tubulin-Different-Phenotype (%) [4]: 47% and 45%; Population Apoptotic (%) [5]: 75% and 73%; Population Fragmented Nuclei (%) [5]: 11% and 3%; Population Healthy Nuclei (%) [5]: 80% and 90%; Population Hoechst High Intensity Objects (%) [5]: 0%; Population Membrane Permeable-Phenotype (%) [5]: 2% and 1%; Population Mitochondria Different-Phenotype (%) [5]: 2% and 0%; Population Mitotic Cells (%) [5]: 25% and 26%; Population Normal (%) [5]: 100%; Population Pyknosed Nuclei (%) [5]: 7% and 6%; Population Tubulin-Different-Phenotype (%) [5]: 76% and 84%; Population Apoptotic (%) [6]: 66% and 72%; Population Healthy Nuclei (%) [6]: 58% and 87%; Population Hoechst High Intensity Objects (%) [6]: 0%; Population Membrane Permeable-Phenotype (%) [6]: 11% and 3%; Population Mitochondria Different-Phenotype (%) [6]: 14% and 4%; Population Mitotic Cells (%) [6]: 33% and 27%; Population Normal (%) [6]: 100%; Population Pyknosed Nuclei (%) [6]: 26% and 9%; Population Tubulin-Different-Phenotype (%) [6]: 40% and 49%

— ChEMBL document CHEMBL5303300, “EUbOPEN Chemogenomics Library - Multiplex” (2023)
